Test results as given in ChEMBL document CHEMBL1122989, “Quantitative structure-activity relationships in cytokinin agonistic and antagonistic pyrido[2,3-d]pyrimidine derivatives: insights into receptor topology” (J Med Chem, 1985).

system: not listed separately; test: Anticytokinin activity was evaluated by 50% of the callus growth on the medium with kinetin but without anti-cytokinin; assay type: functional, Nicotiana tabacum; conditions: read-out: I50
How it was run: (§1)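 Test compounds at several concentrations in basal medium containing kinetin; medium adjusted to pH 5.6 with 1 N NaOH and autoclaved at 1.0 kg/cm2 for 15 min. Callus growth was the read-out. I50 (µM) is the concentration giving 50% of the callus growth seen on kinetin medium without anticytokinin.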

| Compound | IC50 |
| --- | --- |
| CCc1ccc(Nc2nc(SC)nc3ncccc23)cc1 | 7.15 µM |
| CCCNc1nc(SC)nc2ncccc12 | 0.27 µM |
| CCC(CC)Nc1nc(SC)nc2ncccc12 | 2.72 µM |
| CCOc1ccc(Nc2nc(SC)nc3ncccc23)cc1 | 5.42 µM |
| CSc1nc(Nc2cccc([N+](=O)[O-])c2)c2cccnc2n1 | 3.55 µM |
| CSc1nc(Nc2ccc(Br)cc2)c2cccnc2n1 | 5.75 µM |
| CCCCCCNc1nc(SC)nc2ncccc12 | 3.33 µM |
| CSc1nc(NCc2ccccc2)c2cccnc2n1 | 25.2 µM |
| CSc1nc(NC2CCC2)c2cccnc2n1 | 0.72 µM |
| C=CCNc1nc(SC)nc2ncccc12 | 0.4 µM |
| CCCCCNc1nc(SC)nc2ncccc12 | 0.65 µM |
| CSc1nc(NC2CCCC2)c2cccnc2n1 | 0.49 µM |
| CCCCC(CC)CNc1nc(SC)nc2ncccc12 (stereo unspecified) | 15.8 µM |
| CSc1nc(Nc2ccc(C#N)cc2)c2cccnc2n1 | 7.56 µM |
| CSc1nc(Nc2cccc(C(=O)O)c2)c2cccnc2n1 | 9.2 µM |
| CSc1nc(NC2CC2)c2cccnc2n1 | 4.9 µM |
| CCCCCCCNc1nc(SC)nc2ncccc12 | 4.07 µM |
| CCC(C)Nc1nc(SC)nc2ncccc12 (stereo unspecified) | 0.86 µM |
| CSc1nc(NC2CCCCC2)c2cccnc2n1 | 5.65 µM |
| COCCNc1nc(SC)nc2ncccc12 | 2.53 µM |
| CSc1nc(Nc2cccc(C(C)=O)c2)c2cccnc2n1 | 13.2 µM |
| CSc1nc(Nc2ccc(Cl)cc2)c2cccnc2n1 | 8.51 µM |
| CSc1nc(Nc2ccccc2)c2cccnc2n1 | 15.8 µM |
| CCOCCNc1nc(SC)nc2ncccc12 | 7.59 µM |
| CCCCNc1nc(SC)nc2ncccc12 | 0.27 µM |
| CSc1nc(Nc2ccc(C(C)=O)cc2)c2cccnc2n1 | 8.96 µM |
| COc1ccc(Nc2nc(SC)nc3ncccc23)cc1 | 9.42 µM |
| CSc1nc(Nc2ccc(F)cc2)c2cccnc2n1 | 2.62 µM |
| CSc1nc(NCC(C)C)c2cccnc2n1 | 0.54 µM |
| CNc1nc(SC)nc2ncccc12 | 2.92 µM |

system: not listed separately; test: Anticytokinin activity was evaluated by 50% of the callus growth on the medium with kinetin but without anti-cytokinin; Insoluble; assay type: functional, Nicotiana tabacum; conditions: not given; how it was run: as §1

| Compound | I50 |
| --- | --- |
| CSc1nc(Nc2ccc([N+](=O)[O-])cc2)c2cccnc2n1 | Insoluble |

system: Nicotiana tabacum; test: Effective concentration required for cytokinin activity for producing maximum response of callus yield; assay type: functional; conditions: not given
How it was run: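 Callus growth assay run without kinetin, with test compounds at several concentrations in basal medium. Medium adjusted to pH 5.6 with 1 N NaOH and autoclaved at 1.0 kg/cm2 for 15 min. Callus yield was the read-out.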

| Compound | E50 |
| --- | --- |
| CSc1nc(Nc2cccc(Br)c2)c2cccnc2n1 | 2.38 µM |
| CSc1nc(Nc2ccccc2C)c2cccnc2n1 | 3.59 µM |
| CSc1nc(Nc2cccc(F)c2)c2cccnc2n1 | 3.39 µM |
| CSc1nc(Nc2cccc(I)c2)c2cccnc2n1 | 5.2 µM |
| CSc1nc(Nc2cc(C)cc(C)c2)c2cccnc2n1 | 2.82 µM |
| CCc1cccc(Nc2nc(SC)nc3ncccc23)c1 | 1.91 µM |
| CSc1nc(Nc2ccc(I)cc2)c2cccnc2n1 | 2.21 µM |
| CSc1nc(Nc2cccc(C#N)c2)c2cccnc2n1 | 2.15 µM |
| CSc1nc(Nc2cc(Cl)cc(Cl)c2)c2cccnc2n1 | 0.84 µM |
| CSc1nc(Nc2cc(C)ccc2C)c2cccnc2n1 | 0.96 µM |
| CSc1nc(Nc2ccc(C)c(C)c2)c2cccnc2n1 | 0.92 µM |
| CSc1nc(Nc2cccc(C)c2)c2cccnc2n1 | 1.58 µM |
| CSc1nc(Nc2ccc(Cl)cc2Cl)c2cccnc2n1 | 0.95 µM |
| CSc1nc(Nc2ccc(C(=O)O)cc2)c2cccnc2n1 | 12.5 µM |
| CSc1nc(Nc2cccc(O)c2)c2cccnc2n1 | 5.44 µM |
